Data: ChEMBL document CHEMBL1122622, “Carbocyclic analogues of xylofuranosylpurine nucleosides. Synthesis and antitumor activity” (J Med Chem, 1984)
pKi: −log10 of the molar value.

Columns and labels:
Mus musculus [1] = experiment: (§1) Compound was evaluated for the in vivo antitumor activity against P388 leukemia cells after injecting the compound intraperitoneally at a dose of 5 mg/kg in mice; assay type: functional; conditions: route intraperitoneal
How it was run: (§2)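 BDF1 male mice, eight per group, implanted ip with 10⁶ P388 leukemia cells. Drug given ip in 0.5 mL saline. Schedules varied between groups; the 100 mg/kg/day regimen was dosed qd 1-9.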

Mus musculus [2] = experiment: Compound was evaluated for the in vivo antitumor activity against p388 leukemia cells after injecting the compound intraperitoneally at a dose of 2 mg/kg in mice; assay type: functional; conditions: route intraperitoneal; how it was run: as §2
Mus musculus [3] = experiment: Compound was evaluated for the in vivo antitumor activity against P388 leukemia cells after injecting the compound intraperitoneally at a dose of 2 mg/kg in mice (treatment schedule 1-9 days); assay type: functional; conditions: route intraperitoneal; how it was run: as §2
Mus musculus [4] = experiment: as §1; assay type: functional; conditions: route intraperitoneal; how it was run: as §2; remark: listed apart in the source
Mus musculus [5] = experiment: Compound was evaluated for the in vivo antitumor activity against P388 leukemia cells after injecting the compound intraperitoneally at a dose of 1 mg/kg in mice; assay type: functional; conditions: route intraperitoneal; how it was run: as §2
Mus musculus [6] = experiment: Compound was evaluated for the in vivo antitumor activity against p388 leukemia cells after injecting the compound intraperitoneally at a dose of 5 mg/kg in mice; assay type: functional; conditions: route intraperitoneal; how it was run: as §2
Mus musculus [7] = experiment: Compound was evaluated for the in vivo antitumor activity against P388 leukemia cells after injecting the compound intraperitoneally at a dose of 50 mg/kg in mice; assay type: functional; conditions: route intraperitoneal; how it was run: as §2
Mus musculus [8] = species: Mus musculus; experiment: Effective dose by 50% was evaluated; assay type: functional
How it was run: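 P388 mouse lymphoid leukemia cells were grown in culture in the presence of the compound, and the concentration giving 50% effect on growth was taken as the ED₅₀.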

[9] = biological target: Adenosine deaminase (Bos taurus) (UniProt P56658); experiment: Compound was evaluated for competitive inhibition of adenosine deaminase and expressed as Ki
Adenosine deaminase (Bos taurus), sequence (P56658 whole entry, looked up): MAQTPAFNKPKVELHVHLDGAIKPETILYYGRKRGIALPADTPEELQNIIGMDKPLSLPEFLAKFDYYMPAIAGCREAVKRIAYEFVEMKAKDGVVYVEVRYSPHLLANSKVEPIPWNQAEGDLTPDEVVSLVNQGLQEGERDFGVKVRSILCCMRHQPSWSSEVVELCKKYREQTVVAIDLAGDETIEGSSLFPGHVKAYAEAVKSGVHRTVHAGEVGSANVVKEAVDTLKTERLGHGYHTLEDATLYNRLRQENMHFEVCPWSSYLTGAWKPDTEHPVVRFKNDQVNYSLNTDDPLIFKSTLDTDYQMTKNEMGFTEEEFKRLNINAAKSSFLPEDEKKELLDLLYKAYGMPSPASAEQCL

How did the Survival time (Mus musculus [1]) turn out when `Nc1ncnc2c1nnn2C1CC(CO)C(O)C1O` (configuration not stated) was run?
The Survival time was 17.9 days.

What about the T/C (Mus musculus [1]) of the same compound?
Its T/C is 175%.

And the T/C (Mus musculus [2])?
Its T/C is 149%.

And the Survival time (Mus musculus [3])?
Its Survival time is 16.1 days.

And the Survival time (Mus musculus [4])?
The Survival time was 18.4 days.

What about the Survival time (Mus musculus [5]) of the same compound?
Its Survival time is 13.9 days.

What about the T/C (Mus musculus [5]) of the same compound?
Its T/C is 128%.

What about the T/C (Mus musculus [6]) of the same compound?
The T/C was 173%.

And the Survival time (Mus musculus [7])?
The Survival time was 19.5 days.

What about the T/C (Mus musculus [7]) of the same compound?
Its T/C is 226%.

For `Nc1ncnc2c1ncn2[C@@H]1C[C@H](CO)[C@@H](O)[C@H]1O` [ARISTEROMYCIN], which ED50 (Mus musculus [8]) is on record?
The ED50 was 67 µM.

What about the pKi [9] of the same compound?
Its pKi is 5.00.
